In ChEMBL document CHEMBL5104120, “Morpholine substituted quinazoline derivatives as anticancer agents against MCF-7, A549 and SHSY-5Y cancer cell lines and mechanistic studies” (RSC Med Chem, 2022) one finds IC50, Activity and viability data, which are given here for 16 compounds.

The structures appear in SMILES notation.

One series relates to A549. The series is described as follows: Antiproliferative activity against human A549 cells assessed as inhibition of cell growth incubated for 48 hrs by MTT assay. The following applies: A549, 48 h. Format: functional, cell-based. In outline:
(§1)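 Cell lines from NCCS; ~8000 cells/well grown 24 h at 37 °C, 5% CO2, serum-starved 8 h to synchronize, then complete medium restored. Compounds applied at 1, 5, 10 and 25 μM in triplicate for 48 h. MTT added after medium removal, 4 h in dark; formazan dissolved in DMSO, absorbance at 590 nm read as % viability (mean ± S.D.); IC50 in μM.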

For series [1], the system named is MCF7. The series is described as follows: Antiproliferative activity against human MCF7 cells assessed as inhibition of cell growth incubated for 48 hrs by MTT assay. It is filed as functional, cell-based. The following applies: MCF7, 48 h. A digest of the protocol: as §1
A general note: Tetrazolium dyes change colour on reduction, which living cells bring about.

Series [2] concerns SH-SY5Y. The series is described as follows: Antiproliferative activity against human SH-SY5Y cells assessed as inhibition of cell growth incubated for 48 hrs by MTT assay. Format: functional, cell-based. In outline:
as §1

Series [3] concerns MCF7. As to the kind of experiment: Antiproliferative activity against human MCF7 cells assessed as inhibition of cell growth incubated for 72 hrs by SRB assay. It is filed as functional, cell-based. The following applies: MCF7, 72 h.
The next series has as its system HT-29. As to the kind of experiment: Antiproliferative activity against human HT-29 cells assessed as inhibition of cell growth incubated for 72 hrs by SRB assay. Format: functional, cell-based. The following applies: HT-29, 72 h.
Series [4] in a line: Cytotoxicity against human HEK293 cells assessed as inhibition of cell growth incubated for 48 hrs by MTT assay. Format: toxicity, cell-based.
Series [5] deals with SH-SY5Y. The series is described as follows: Induction of apoptosis in human SH-SY5Y cells assessed as necrotic cells at 10 uM incubated for 48 hrs by AnnexinV staining based cytofluorimetric analysis (reference value: 0 %). Format: functional. In outline:
(§2)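 SHSY5Y cells grown in 6-well plates and exposed to compounds at 10 μM for 48 h. Cells plus medium centrifuged at 1200 rpm for 5 min, washed in 1× PBS, then incubated with Annexin V/dead cell reagent 30 min at room temperature in dark. Annexin V […] populations quantified on a Muse cytofluorimetric analyzer.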

In series [6] the test system is SH-SY5Y. The series is described as follows: Induction of apoptosis in human SH-SY5Y cells assessed as viable cells at 10 uM incubated for 48 hrs by AnnexinV staining based cytofluorimetric analysis (reference value: 98.6 %). It is filed as functional. The following applies: read-out: Activity. In outline: as §2
Series [7] has as its system SH-SY5Y. As to the kind of experiment: Cell cycle arrest in human SH-SY5Y cells assessed as cells in S phase at 10 uM incubated for 48 hrs by PI staining based flow cytometry analysis (reference value: 16.2 %). Format: functional. A general note: Flow cytometry measures light scatter and fluorescence of single cells or particles in a stream.
Series [8] deals with SH-SY5Y. As to the kind of experiment: Cell cycle arrest in human SH-SY5Y cells assessed as cells in G2 phase at 10 uM incubated for 48 hrs by PI staining based flow cytometry analysis (reference value: 31.1 %). It is filed as functional.
Series [9] deals with SH-SY5Y. As to the kind of experiment: Induction of apoptosis in human SH-SY5Y cells assessed as early apoptotic cells at 10 uM incubated for 48 hrs by AnnexinV staining based cytofluorimetric analysis (reference value: 1.16 %). It is filed as functional. In outline: as §2
The subject of series [10] is SH-SY5Y. The series is described as follows: Cell cycle arrest in human SH-SY5Y cells assessed as cells in G0/G1 phase at 10 uM incubated for 48 hrs by PI staining based flow cytometry analysis (reference value: 53.2 %). Format: functional.
For series [11], the system named is SH-SY5Y. The series is described as follows: Induction of apoptosis in human SH-SY5Y cells assessed as late apoptotic cells at 10 uM incubated for 48 hrs by AnnexinV staining based cytofluorimetric analysis (reference value: 0.24 %). It is filed as functional. A digest of the protocol:
as §2

Another series concerns L1210. The series is described as follows: Antiproliferative activity against mouse L1210 cells assessed as inhibition of cell growth incubated for 72 hrs by tryphan blue staining. It is filed as functional, cell-based. The following applies: L1210, 72 h.
For the next series, the system named is B16. The series is described as follows: Antiproliferative activity against mouse B16 cells assessed as inhibition of cell growth incubated for 72 hrs by tryphan blue staining. Format: functional, cell-based. The following applies: B16, 72 h.
In the next series the test system is NIH3T3. The series is described as follows: Antiproliferative activity against mouse NIH3T3 cells assessed as inhibition of cell growth incubated for 72 hrs by tryphan blue staining. The following applies: NIH3T3, 72 h. Format: functional, cell-based.
A further series has as its system HeLa. The series is described as follows: Antiproliferative activity against human HeLa cells assessed as inhibition of cell growth incubated for 72 hrs by tryphan blue staining. It is filed as functional, cell-based.

For the compound `c1ccc(-c2nc(N3CCOCC3)c3ccccc3n2)cc1`, the IC50 (in general, the concentration that gives 50% inhibition) was 9.47 µM in the series with A549, > 25 µM in the series with MCF7 [1] and > 25 µM in the series with SH-SY5Y [2].
`O=C1Nc2ccc(F)cc2/C1=N/Nc1nc(-c2ccccc2)nc2ccccc12`: the IC50 in the series on MCF7 [3] turned out to be 7.4 µM; in the series on HT-29, 14.3 µM.
Take `FC(F)(F)c1ccc(-c2nc(N3CCOCC3)c3ccccc3n2)cc1`: the IC50 in the series with A549 worked out at 9.83 µM; in the series on MCF7 [1], 6.69 µM; in the series with SH-SY5Y [2] it was 15.8 µM. Further, the 50% inhibitory concentration (IC50) at 48 h in series [4] is > 25 µM.
For `COc1cc(-c2nc(N3CCOCC3)c3ccccc3n2)cc(OC)c1OC`, the IC50 in the series with A549 is 8.55 µM; with MCF7 [1], 3.15 µM; in the series on SH-SY5Y [2], 3.36 µM. Also, the Activity came out at 19.2% in the series on SH-SY5Y [5]; 14.4% in the series on SH-SY5Y [7]; 24.3% in the series on SH-SY5Y [8]; 2.71% in the series on SH-SY5Y [9]; 62.1% in the series with SH-SY5Y [10]; 77.6% in the series on SH-SY5Y [11]. The viability at 10 µM in the series on SH-SY5Y [6] came to 0.42%.
Take `Oc1ccc(-c2nc(N3CCOCC3)c3ccccc3n2)cc1`: the IC50 in the series on A549 came out at 12.5 µM; with MCF7 [1], 5.57 µM; in the series on SH-SY5Y [2], 20.7 µM. For the same compound, in series [4], the IC50 at 48 h is > 25 µM.
As for `c1ccc2[nH]c(-c3nc(N4CCOCC4)c4ccccc4n3)cc2c1`, the IC50 in the series on A549 was 11.5 µM; in the series with MCF7 [1], > 25 µM; in the series with SH-SY5Y [2], 14.5 µM.
For `CSc1ccc(-c2nc(N3CCOCC3)c3ccccc3n2)cc1` the same measures were 17.7 µM, 10.1 µM and 24.3 µM.
On to `O=[N+]([O-])c1ccc(-c2nnc3c4cc(Cl)ccc4nc(N4CCOCC4)n23)s1`, for which the IC50 in the series on L1210 stood at 0.58 µM; with B16, 0.24 µM; with NIH3T3, 2.74 µM; in the series with HeLa, 6.43 µM.
`COc1ccc(-c2nc(N3CCOCC3)c3ccccc3n2)cc1`: the values for the IC50 in the series with A549, in the series on MCF7 [1] and in the series on SH-SY5Y [2] were 20.8 µM, 5.01 µM and > 25 µM, respectively. Besides, the IC50 at 48 h in series [4] is > 25 µM.
As for `N#Cc1ccc(-c2nc(N3CCOCC3)c3ccccc3n2)cc1`, the figures for the IC50 in the series with A549, in the series on MCF7 [1] and with SH-SY5Y [2] were 11.1 µM, > 25 µM and > 25 µM, respectively.
With `CC(C)c1ccc(-c2nc(N3CCOCC3)c3ccccc3n2)cc1`, the results for the half-maximal inhibitory concentration (IC50) in the series with A549, in the series on MCF7 [1] and with SH-SY5Y [2] were 9.5 µM, 10.5 µM and 15.2 µM, respectively.
For `Fc1ccccc1-c1nc(N2CCOCC2)c2ccccc2n1` the same measures were 10.8 µM, > 25 µM and > 25 µM.
For the compound `CN(C)c1ccc(-c2nc(N3CCOCC3)c3ccccc3n2)cc1`, the IC50 with A549 came out at 10.4 µM; in the series with MCF7 [1], 6.44 µM; with SH-SY5Y [2] it was 9.54 µM. In [4], the IC50 at 48 h was > 25 µM. For the same compound, the Activity was found to be 19% with SH-SY5Y [5]; 15.3% with SH-SY5Y [7]; 26.2% with SH-SY5Y [8]; 2.23% in the series on SH-SY5Y [9]; 59% in the series with SH-SY5Y [10]; 78.2% with SH-SY5Y [11]. Also, the viability at 10 µM in the series with SH-SY5Y [6] was determined as 0.55%.
Turning to `Fc1cccc(Cl)c1-c1nc(N2CCOCC2)c2ccccc2n1`, the values for the IC50 in the series on A549, in the series with MCF7 [1] and in the series on SH-SY5Y [2] were 17.8 µM, > 25 µM and 22 µM, respectively.
For `Cc1ccc(-c2nc(N3CCOCC3)c3ccccc3n2)cc1` the same measures were 18.9 µM, 4.93 µM and 18 µM.
As for `COc1cc2c(c(OC)c1OC)-c1ccc(OC)c(=O)cc1[C@@H](NC(C)=O)CC2` [COLCHICINE], the IC50 is 5.13 µM with A549, 5.19 µM with MCF7 [1] and 7.89 µM in the series with SH-SY5Y [2]. The IC50 at 48 h in [4] is > 25 µM.
